ChEMBL document CHEMBL1157558, “Design, asymmetric synthesis, and evaluation of pseudosymmetric sulfoximine inhibitors against HIV-1 protease” (Bioorg Med Chem, 2010)

How the values were obtained:
[1] = test system: Human immunodeficiency virus 1; test: Antiviral activity against HIV1 assessed as inhibition of viral infection at 10 uM by cell-based assay; assay type: functional
[2] = biological target: Protease (Human immunodeficiency virus 1) (UniProt Q9YQ12); test: Inhibition of recombinant HIV1 protease at 10 uM by HPLC method
Procedure, shortened: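 Recombinant HIV-1 protease with HIV-1 Protease Substrate III in 50 mM sodium acetate pH 4.9, 200 mM NaCl, 5 mM DTT, 10% glycerol; inhibitors added from DMSO (5% v/v final). Enzyme addition starts the reaction, run 3.5 min at 37 °C, then quenched with 10% TFA. Substrate conversion is read by reverse-phase C18 HPLC (5–50% acetonitrile, 0.1% TFA), against inhibitor-free 5% DMSO baseline.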

[3] = test system: Human immunodeficiency virus 1; test: Antiviral activity against HIV1 assessed as inhibition of viral infection by cell-based assay; assay type: functional, organism-based

Chain of Protease (Human immunodeficiency virus 1) (Q9YQ12 as listed by the source): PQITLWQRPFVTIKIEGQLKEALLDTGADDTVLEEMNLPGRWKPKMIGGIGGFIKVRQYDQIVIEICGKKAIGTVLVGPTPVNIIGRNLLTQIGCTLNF

Row | SMILES | inhibition at 10 µM [1] | inhibition [2] | IC50 [3]
1 | CNC(=O)[C@H](NC(=O)[C@@H](Cc1ccccc1)C[S+]([O-])C[C@H](Cc1ccccc1)C(=O)N[C@@H](C(=O)NC)C(C)C)C(C)C | 2.1% | 90% | 
2 | O=C(N[C@H](CO)c1ccccc1)[C@@H](CSC[C@@H](Cc1ccccc1)C(=O)N[C@H](CO)c1ccccc1)Cc1ccccc1 | 1.4% | 41% | 
3 | O=C(N[C@@H](CO)c1ccccc1)[C@@H](Cc1ccccc1)C[S+]([O-])C[C@H](Cc1ccccc1)C(=O)N[C@@H](CO)c1ccccc1 | 0% | 47% | 
4 | O=C(N[C@H](CO)c1ccccc1)[C@@H](Cc1ccccc1)C[S+]([O-])C[C@H](Cc1ccccc1)C(=O)N[C@H](CO)c1ccccc1 | 2.5% | 50% | 
5 | N=[S+]([O-])(C[C@H](Cc1ccccc1)C(=O)N[C@@H](CO)c1ccccc1)C[C@H](Cc1ccccc1)C(=O)N[C@@H](CO)c1ccccc1 | 0% | 87% | 
6 | O=C(N[C@@H](CO)c1ccccc1)[C@@H](CSC[C@@H](Cc1ccccc1)C(=O)N[C@@H](CO)c1ccccc1)Cc1ccccc1 | 15.4% | 51% | 
7 | CN=[S+]([O-])(C[C@H](Cc1ccccc1)C(=O)N[C@@H]1c2ccccc2C[C@@H]1O)C[C@H](Cc1ccccc1)C(=O)N[C@@H]1c2ccccc2C[C@@H]1O |  |  | > 10 µM
8 | CNC(=O)[C@@H](NC(=O)[C@@H](CSC[C@@H](Cc1ccccc1)C(=O)N[C@H](C(=O)NC)C(C)C)Cc1ccccc1)C(C)C | 12.6% | 87% | 
9 | CNC(=O)[C@H](NC(=O)[C@@H](Cc1ccccc1)C[S+](=N)([O-])C[C@H](Cc1ccccc1)C(=O)N[C@@H](C(=O)NC)C(C)C)C(C)C | 5.5% | 99% | 
10 | N=[S+]([O-])(C[C@H](Cc1ccccc1)C(=O)N[C@H](CO)c1ccccc1)C[C@H](Cc1ccccc1)C(=O)N[C@H](CO)c1ccccc1 | 0% | 54% | 
